Reference: ChEMBL document CHEMBL1140733, “Comprehensive study of sansalvamide A derivatives and their structure-activity relationships against drug-resistant colon cancer cell lines” (J Med Chem, 2008)
Square brackets hold non-standard residues; d marks the D form. Peptide text beside a SMILES is read from it. * marks the point of attachment. Cbz = O=C(OCc1ccccc1)*; Bn = c1ccc(C*)cc1

Experiments:
[1] = system: HCT-116; test: Cytotoxicity against multidrug-resistant human HCT116 cells at 1 uM by thymidine incorporation assay; format: functional
Procedure, shortened: (§1)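 HCT-116 cells were grown in IMDM and HCT-15 in RPMI 1640, each with L-glutamine, 10% FBS and penicillin-streptomycin, at 3000 cells/well. Compound was applied at 1 µM in 1% DMSO for 72 h total, with 3H-thymidine added for the final 16 h. Percent growth inhibition versus DMSO controls was scintillation-counted, averaging three wells in each of three assays.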

[2] = system: HCT-15; test: Cytotoxicity against multidrug-resistant human HCT15 cells at 1 uM by thymidine incorporation assay; format: functional; procedure, shortened: as §1

Row | SMILES | inhibition at 1 µM [1] [%] | inhibition at 1 µM [2] [%]
1 | CC(C)C[C@@H]1NC(=O)[C@@H](Cc2ccccc2)NC(=O)[C@H](C(C)C)NC(=O)[C@@H](CC(C)C)NC(=O)[C@@H](CC(C)C)NC1=O (HELM PEPTIDE1{L.[dL].[dL].V.[dF]}$PEPTIDE1,PEPTIDE1,1:R1-5:R2$$$V2.0) | 32 | 0
2 | CC(C)C[C@@H]1NC(=O)[C@@H](C(C)C)N(C)C(=O)[C@H](CC(C)C)NC(=O)[C@@H](CC(C)C)NC(=O)[C@H](Cc2ccccc2)NC1=O (HELM PEPTIDE1{F.[dL].L.[CC(C)[C@H](C(=O)[*:2])N(C)[*:1]].L}$PEPTIDE1,PEPTIDE1,1:R1-5:R2$$$V2.0) | 38 | 14
3 | CC(C)C[C@@H]1NC(=O)[C@H](CC(C)C)NC(=O)[C@@H]2Cc3ccccc3CN2C(=O)[C@H](CC(C)C)NC(=O)[C@H](C(C)C)NC1=O (HELM PEPTIDE1{L.L.V.L.[Tic]}$PEPTIDE1,PEPTIDE1,1:R1-5:R2$$$V2.0) | 3 | 27
4 | CC(C)C[C@@H]1C(=O)N[C@H](CC(C)C)C(=O)N[C@H](C(C)C)C(=O)N[C@H](CC(C)C)C(=O)N[C@H](Cc2ccccc2)C(=O)N1C (HELM PEPTIDE1{[dF].[CC(C)C[C@H](C(=O)[*:2])N(C)[*:1]].[dL].[dV].[dL]}$PEPTIDE1,PEPTIDE1,1:R1-5:R2$$$V2.0) | 42 | 28
5 | CC(C)C[C@@H]1NC(=O)[C@H](C(C)C)NC(=O)[C@H](CC(C)C)NC(=O)[C@@H](CC(C)C)NC(=O)[C@H](Cc2ccccc2)NC1=O (HELM PEPTIDE1{F.[dL].L.V.L}$PEPTIDE1,PEPTIDE1,1:R1-5:R2$$$V2.0) | 45 | 10
6 | CC(C)C[C@@H]1NC(=O)[C@@H](C(C)C)NC(=O)[C@H](CC(C)C)NC(=O)[C@H](CC(C)C)N(C)C(=O)[C@H](Cc2ccccc2)NC1=O (HELM PEPTIDE1{F.[meL].L.[dV].L}$PEPTIDE1,PEPTIDE1,1:R1-5:R2$$$V2.0) | 38 | 19
7 | CC(C)C[C@@H]1NC(=O)[C@@H](CC(C)C)NC(=O)[C@H](Cc2ccccc2)NC(=O)[C@H](CC(C)C)NC(=O)[C@@H](C(C)C)NC1=O (HELM PEPTIDE1{F.[dL].L.[dV].L}$PEPTIDE1,PEPTIDE1,1:R1-5:R2$$$V2.0) | 16 | 20
8 | CC(C)C[C@@H]1NC(=O)CN(C)C(=O)[C@H](Cc2ccccc2)NC(=O)[C@H](C(C)C)NC(=O)[C@@H](C(C)C)NC1=O (HELM PEPTIDE1{F.[Sar].L.[dV].V}$PEPTIDE1,PEPTIDE1,1:R1-5:R2$$$V2.0) | 20 | 18
9 | CC(C)[C@@H]1NC(=O)[C@H](Cc2ccccc2)NC(=O)[C@@H](COCc2ccccc2)NC(=O)[C@H](C(C)C)NC(=O)[C@H](C(C)C)NC1=O (cyclo(FVVV[dS](Bn))) | 25 | 30
10 | CC(C)C[C@@H]1NC(=O)[C@H](Cc2ccccc2)NC(=O)[C@H](CC(C)C)NC(=O)[C@H](C(C)C)NC(=O)[C@H](CCCCNC(=O)OCc2ccccc2)NC1=O (cyclo(FLK(Cbz)VL)) | 46 | 41
11 | CC(C)C[C@@H]1NC(=O)[C@H](C(C)C)N(C)C(=O)[C@H](CC(C)C)NC(=O)[C@H](CC(C)C)N(C)C(=O)[C@H](Cc2ccccc2)NC1=O (HELM PEPTIDE1{F.[meL].L.[meV].L}$PEPTIDE1,PEPTIDE1,1:R1-5:R2$$$V2.0) | 18 | 15
12 | CC(C)C[C@@H]1NC(=O)[C@H](Cc2ccccc2)NC(=O)[C@@H](CO)NC(=O)[C@H](C(C)C)NC(=O)[C@H](CC(C)C)NC1=O (HELM PEPTIDE1{F.L.L.V.[dS]}$PEPTIDE1,PEPTIDE1,1:R1-5:R2$$$V2.0) | 37 | 3
13 | CC(C)C[C@@H]1NC(=O)[C@H](Cc2ccccc2)NC(=O)[C@H](CC(C)C)NC(=O)[C@@H](C(C)C)NC(=O)[C@H](CCCCN)NC1=O (HELM PEPTIDE1{F.L.K.[dV].L}$PEPTIDE1,PEPTIDE1,1:R1-5:R2$$$V2.0) | 11 | 18
14 | CC(C)C[C@@H]1NC(=O)[C@H](C(C)C)NC(=O)[C@H](CC(C)C)N(C)C(=O)[C@@H](CC(C)C)NC(=O)[C@H](Cc2ccccc2)NC1=O (HELM PEPTIDE1{F.[dL].[meL].V.L}$PEPTIDE1,PEPTIDE1,1:R1-5:R2$$$V2.0) | 23 | 30
15 | CC(C)[C@@H]1NC(=O)[C@H](Cc2ccccc2)NC(=O)[C@H](C(C)C)NC(=O)[C@@H](CO)NC(=O)[C@H](C(C)C)NC1=O (HELM PEPTIDE1{F.V.V.[dS].V}$PEPTIDE1,PEPTIDE1,1:R1-5:R2$$$V2.0) | 18 | 13
16 | CC(C)C[C@@H]1NC(=O)[C@H](Cc2ccccc2)NC(=O)[C@H](CC(C)C)NC(=O)[C@H](C(C)C)NC(=O)[C@H](CCCCN)NC1=O (HELM PEPTIDE1{F.L.K.V.L}$PEPTIDE1,PEPTIDE1,1:R1-5:R2$$$V2.0) | 23 | 15
